Molecules are shown by their SMILES.

The target in test [1] is T1, Growth hormone secretagogue receptor type 1 (Homo sapiens, UniProt Q92847). Description: Displacement of [35S]MK677 from human ghrelin receptor expressed in african green monkey COS7 cells. Format: cell-based, COS-7.
Target sequence in this assay (Q92847 whole entry): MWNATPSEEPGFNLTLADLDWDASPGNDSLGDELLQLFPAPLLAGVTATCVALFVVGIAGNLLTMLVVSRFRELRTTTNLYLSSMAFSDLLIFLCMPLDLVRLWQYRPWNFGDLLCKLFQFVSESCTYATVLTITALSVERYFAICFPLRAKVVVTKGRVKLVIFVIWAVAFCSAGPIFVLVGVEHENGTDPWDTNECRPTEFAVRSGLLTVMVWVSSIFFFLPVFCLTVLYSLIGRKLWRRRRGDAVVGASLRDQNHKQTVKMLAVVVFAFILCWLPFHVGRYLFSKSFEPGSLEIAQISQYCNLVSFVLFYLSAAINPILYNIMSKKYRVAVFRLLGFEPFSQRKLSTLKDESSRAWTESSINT
Test [2] has as its target T1, Growth hormone secretagogue receptor type 1. Description: Inverse agonist activity at human ghrelin receptor expressed in african green monkey COS7 cells assessed as constitutively stimulated inositol phosphate accumulation. In kind it is functional, cell-based, COS-7.
Target sequence in this assay (Q92847 whole entry): as above
The target of test [3] is Growth hormone secretagogue receptor type 1 (Homo sapiens, UniProt Q92847, F119S). The test can be described thus: Agonist activity at human ghrelin receptor Phe3:04Ser(phe119) mutant expressed in african green monkey COS7 cells assessed as stimulation of constitutively stimulated inositol phosphate accumulation.
Test [4] concerns the target Growth hormone secretagogue receptor type 1 (Homo sapiens, UniProt Q92847, V216A). The test can be described thus: Inverse agonist activity at human ghrelin receptor Val5:08Ala(Val216) mutant expressed in african green monkey COS7 cells assessed as inhibition of constitutively stimulated inositol phosphate accumulation. In kind it is functional, cell-based, COS-7. The method, boiled down: (§1)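 COS-7 cells transiently transfected (calcium phosphate with chloroquine; receptor cDNA 20 μg/75 cm2, the amount giving maximal basal signaling), labelled one day later for 24 h with 5 μCi myo-[3H]inositol. Preincubated in HEPES buffer pH 7.4 with 10 mm LiCl, 30 min at 37 °C, then exposed to various peptide concentrations, 45 min at 37 °C. Inositol phosphates recovered on anion-exchange resin; duplicates; EC50 by nonlinear regression.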

The target of test [5] is Growth hormone secretagogue receptor type 1 (Homo sapiens, UniProt Q92847, R283Q). The test can be described thus: Inverse agonist activity at human ghrelin receptor Arg6:20Gln(Arg283) mutant expressed in african green monkey COS7 cells assessed as inhibition of constitutively stimulated inositol phosphate accumulation. Format: functional, cell-based, COS-7. Summed up:
as §1

Test [6] addresses Growth hormone secretagogue receptor type 1 (Homo sapiens, UniProt Q92847, Q120A). The test can be described thus: Inverse agonist activity at human ghrelin receptor Gln3:05Ala(Gln120) mutant expressed in african green monkey COS7 cells assessed as inhibition of constitutively stimulated inositol phosphate accumulation. In kind it is functional, cell-based, COS-7. Summed up:
as §1

The target in test [7] is Growth hormone secretagogue receptor type 1 (Homo sapiens, UniProt Q92847, D99K). The test can be described thus: Agonist activity at human ghrelin receptor Asp2:20Lys(Asp99) mutant expressed in african green monkey COS7 cells assessed as inhibition of inositol phosphate accumulation. In kind it is functional, cell-based, COS-7. The method, boiled down:
as §1

Test [8] deals with Growth hormone secretagogue receptor type 1 (Homo sapiens, UniProt Q92847, S174A). The test can be described thus: Inverse agonist activity at human ghrelin receptor Ser4:16Ala(Ser174) mutant expressed in african green monkey COS7 cells assessed as inhibition of constitutively stimulated inositol phosphate accumulation. In kind it is functional, cell-based, COS-7. Summed up:
as §1

In test [9] the target is Growth hormone secretagogue receptor type 1 (Homo sapiens, UniProt Q92847, E124Q). The test can be described thus: Inverse agonist activity at human ghrelin receptor Glu3:09Gln(Glu124) mutant expressed in african green monkey COS7 cells assessed as inhibition of constitutively stimulated inositol phosphate accumulation. In kind it is functional, cell-based, COS-7. The method, boiled down: as §1

For test [10], the target named is Growth hormone secretagogue receptor type 1 (Homo sapiens, UniProt Q92847, N305A). The test can be described thus: Inverse agonist activity at human ghrelin receptor Asn7:02Ala(Asn305) mutant expressed in african green monkey COS7 cells assessed as inhibition of constitutively stimulated inositol phosphate accumulation. In kind it is functional, cell-based, COS-7. Summed up:
as §1

The target in test [11] is Growth hormone secretagogue receptor type 1 (Homo sapiens, UniProt Q92847, M213A). The test can be described thus: Inverse agonist activity at human ghrelin receptor Met5:05Ala(Met213) mutant expressed in african green monkey COS7 cells assessed as inhibition of constitutively stimulated inositol phosphate accumulation. Format: functional, cell-based, COS-7. The method, boiled down:
as §1

In test [12] the target is Growth hormone secretagogue receptor type 1 (Homo sapiens, UniProt Q92847, F220A). Description: Inverse agonist activity at human ghrelin receptor Phe5:12Ala(Phe220) mutant expressed in african green monkey COS7 cells assessed as inhibition of constitutively stimulated inositol phosphate accumulation. Format: functional, cell-based, COS-7. Summed up:
as §1

Test [13] deals with Growth hormone secretagogue receptor type 1 (Homo sapiens, UniProt Q92847, I178A). Description: Agonist activity at human ghrelin receptor Ile4:20Ala(Ile178) mutant expressed in african green monkey COS7 cells assessed as stimulation of constitutively stimulated inositol phosphate accumulation.
For test [14], the target named is Growth hormone secretagogue receptor type 1 (Homo sapiens, UniProt Q92847, S217A). Description: Inverse agonist activity at human ghrelin receptor Ser5:09Ala(Ser217) mutant expressed in african green monkey COS7 cells assessed as inhibition of constitutively stimulated inositol phosphate accumulation. In kind it is functional, cell-based, COS-7. The method, boiled down: as §1

In test [15] the target is T1, Growth hormone secretagogue receptor type 1. Description: Agonist activity at human ghrelin receptor Asp2:20Asn(Asp99) mutant expressed in african green monkey COS7 cells assessed as inhibition of inositol phosphate accumulation. In kind it is functional, cell-based. The following applies: cos-7. The method, boiled down:
as §1
Target sequence in this assay (Q92847 whole entry, looked up): as the sequence (Q92847 whole entry) above

The target in test [16] is Growth hormone secretagogue receptor type 1 (Homo sapiens, UniProt Q92847, F312A). The test can be described thus: Inverse agonist activity at human ghrelin receptor Phe7:09Ala(Phe312) mutant expressed in african green monkey COS7 cells assessed as inhibition of constitutively stimulated inositol phosphate accumulation. Format: functional, cell-based, COS-7. Summed up: as §1

For test [17], the target named is Growth hormone secretagogue receptor type 1 (Homo sapiens, UniProt Q92847, S123A). The test can be described thus: Inverse agonist activity at human ghrelin receptor Ser3:08Ala(Ser123) mutant expressed in african green monkey COS7 cells assessed as inhibition of constitutively stimulated inositol phosphate accumulation. Format: functional, cell-based, COS-7. Summed up: as §1

Test [18] concerns the target T1, Growth hormone secretagogue receptor type 1. The test can be described thus: Inverse agonist activity at human wild type ghrelin receptor expressed in african green monkey COS7 cells assessed as inhibition of constitutively stimulated inositol phosphate accumulation. Format: functional, cell-based, COS-7. Summed up:
as §1
Target sequence in this assay (Q92847 whole entry): as above

The target is the same in test [19]. The test can be described thus: Inverse agonist activity at human ghrelin receptor Phe7:06Leu(Phe306) mutant expressed in african green monkey COS7 cells assessed as inhibition of constitutively stimulated inositol phosphate accumulation. In kind it is functional, cell-based. The following applies: cos-7. The method, boiled down: as §1
Target sequence in this assay (Q92847 whole entry, looked up): as the sequence (Q92847 whole entry) above

Sequence of Growth hormone secretagogue receptor type 1 (Homo sapiens, UniProt Q92847, F119S) (Q92847 whole entry F119S): as the sequence (Q92847 whole entry) above, with F119S counted along it
Sequence of Growth hormone secretagogue receptor type 1 (Homo sapiens, UniProt Q92847, Q120A) (Q92847 whole entry Q120A): as the sequence (Q92847 whole entry) above, with Q120A counted along it
Sequence of Growth hormone secretagogue receptor type 1 (Homo sapiens, UniProt Q92847, S123A) (Q92847 whole entry S123A): as the sequence (Q92847 whole entry) above, with S123A counted along it
Sequence of Growth hormone secretagogue receptor type 1 (Homo sapiens, UniProt Q92847, F220A) (Q92847 whole entry F220A): as the sequence (Q92847 whole entry) above, with F220A counted along it
Sequence of Growth hormone secretagogue receptor type 1 (Homo sapiens, UniProt Q92847, R283Q) (Q92847 whole entry R283Q): as the sequence (Q92847 whole entry) above, with R283Q counted along it
Sequence of Growth hormone secretagogue receptor type 1 (Homo sapiens, UniProt Q92847, E124Q) (Q92847 whole entry E124Q): as the sequence (Q92847 whole entry) above, with E124Q counted along it
Sequence of Growth hormone secretagogue receptor type 1 (Homo sapiens, UniProt Q92847, M213A) (Q92847 whole entry M213A): as the sequence (Q92847 whole entry) above, with M213A counted along it
Sequence of Growth hormone secretagogue receptor type 1 (Homo sapiens, UniProt Q92847, D99K) (Q92847 whole entry D99K): as the sequence (Q92847 whole entry) above, with D99K counted along it
Sequence of Growth hormone secretagogue receptor type 1 (Homo sapiens, UniProt Q92847, V216A) (Q92847 whole entry V216A): as the sequence (Q92847 whole entry) above, with V216A counted along it
Sequence of Growth hormone secretagogue receptor type 1 (Homo sapiens, UniProt Q92847, S174A) (Q92847 whole entry S174A): as the sequence (Q92847 whole entry) above, with S174A counted along it
Sequence of Growth hormone secretagogue receptor type 1 (Homo sapiens, UniProt Q92847, F312A) (Q92847 whole entry F312A): as the sequence (Q92847 whole entry) above, with F312A counted along it
Sequence of Growth hormone secretagogue receptor type 1 (Homo sapiens, UniProt Q92847, S217A) (Q92847 whole entry S217A): as the sequence (Q92847 whole entry) above, with S217A counted along it
Sequence of Growth hormone secretagogue receptor type 1 (Homo sapiens, UniProt Q92847, N305A) (Q92847 whole entry N305A): as the sequence (Q92847 whole entry) above, with N305A counted along it
Sequence of Growth hormone secretagogue receptor type 1 (Homo sapiens, UniProt Q92847, I178A) (Q92847 whole entry I178A): as the sequence (Q92847 whole entry) above, with I178A counted along it

As for `C[C@H](NC(=O)[C@H](C)NC(=O)[C@@H](Cc1c[nH]c2ccccc12)NC(=O)[C@H](Cc1ccccc1)NC(=O)[C@H](N)Cc1c[nH]c2ccccc12)C(N)=O`, the IC50 in test [1] and in [2] was > 1000 nM throughout.
`CC(C)C[C@H](NC(=O)[C@H](CC(C)C)NC(=O)[C@@H](Cc1c[nH]c2ccccc12)NC(=O)[C@H](Cc1ccccc1)NC(=O)[C@@H](Cc1c[nH]c2ccccc12)NC(=O)[C@@H](N)CCCCN)C(N)=O`: the EC50 in [3] came out at 60 nM; in test [13] it was 43 nM. For the same compound, the IC50 in test [4] was 27 nM; in test [5] it was > 1000 nM; in test [6] it was > 1000 nM; in test [1], 13 nM; in test [7], > 1000 nM; in test [8] it was 2.6 nM. Further, the IC50 in [9] was > 1000 nM; in test [10], 61 nM; in test [11], 29 nM; in test [12], 19 nM; in [14] it was 83 nM; in [2] it was 36 nM. The IC50 in test [15] is > 1000 nM; in [16], > 1000 nM; in test [17] it was 21 nM; in test [18] it was 32 nM; in [19] it was > 1000 nM.
